pIC50: −log10 of the molar value. Calls of active or inactive are those of the source. No cut-off for these calls is given here.
Assays:
[1] = (§1) Antiproliferative activity against human HL60 cells after 72 hrs by MTT assay; assay type: functional, cell-based; details: HL-60, 72 h
In short: (§2)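 MTT viability after 72 h continuous exposure. Cells seeded 24 h beforehand at 2,000/well (adherent) or 10,000/well (suspension), then given 0, 0.01, 0.1, 0.5, 1.0 or 10.0 μM compound diluted from 10 mM DMSO stock into RPMI or DMEM with 10% FBS, 37°C, 5% CO2. IC50 taken as concentration killing 50% of cells versus untreated culture.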

[2] = Antiproliferative activity against human SKOV3 cells after 72 hrs by MTT assay; assay type: functional, cell-based; details: SK-OV-3, 72 h; in short: as §2
HL-60 [3] = experiment: Cytotoxicity against human HL60 cells assessed as reduction in cell survival up to 1 uM treated for 30 mins with ROS scavenger N-acetylcysteine measured after 72 hrs by MTT assay; assay type: functional, cell-based
HL60/ADR [4] = experiment: Cytotoxicity against human HL60/ADR cells assessed as reduction in cell survival up to 1 uM treated for 30 mins with ROS scavenger N-acetylcysteine measured after 72 hrs by MTT assay; assay type: functional, cell-based
HL-60 [5] = experiment: as §1; assay type: functional, cell-based; in short: as §2
[6] = (§3) Antiproliferative activity against human HL60/ADR cells after 72 hrs by MTT assay; assay type: functional, cell-based; in short: as §2
HL60/ADR [7] = experiment: as §3; assay type: functional, cell-based; in short: as §2
Jurkat = experiment: Antiproliferative activity against human Jurkat cells after 72 hrs by MTT assay; assay type: functional, cell-based; in short: as §2
L1210 = experiment: Antiproliferative activity against mouse L1210 cells after 72 hrs by MTT assay; assay type: functional, cell-based; details: L1210, 72 h; in short: as §2
L929 = experiment: Antiproliferative activity against mouse L929 cells after 72 hrs by MTT assay; assay type: functional, cell-based; details: L929, 72 h; in short: as §2
MCF7 = experiment: Antiproliferative activity against human MCF7 cells after 72 hrs by MTT assay; assay type: functional, cell-based; details: MCF7, 72 h; in short: as §2
[8] = Antiproliferative activity against mouse KS483 cells after 72 hrs by MTT assay; assay type: cell-based; details: KS483, 72 h; in short: as §2
[9] = Antiproliferative activity against HEK293T cells after 72 hrs by MTT assay; assay type: cell-based; details: Homo sapiens, HEK-293T; in short: as §2
HL-60 [10] = experiment: Antiproliferative activity against human HL60 cells at 0.01 to 10 uM by MTT assay; assay type: functional, cell-based; details: TDE = time-dependent effect
In short: (§4)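 MTT viability: cells seeded 24 h at 2,000 (adherent) or 10,000 (suspension) per well, then exposed 72 h to 0.01-10.0 μM (0, 0.01, 0.1, 0.5, 1.0, 10.0 μM), diluted from 10 mM DMSO stock into medium with 10% FBS. IC50 is concentration killing 50% of cells relative to untreated control.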

HL60/ADR [11] = experiment: Antiproliferative activity against human HL60/ADR cells at 0.01 to 10 uM by MTT assay; assay type: functional, cell-based; details: TDE = time-dependent effect; in short: as §4
[12] = Antiproliferative activity against human HL60 cells measured at 6 hrs by MTT assay; assay type: functional, cell-based; details: HL-60, 6 h
In short: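 Exposure-time series in HL-60 cells: compound present for 3, 6, 24, 48 or 72 h, viability then read by MTT. IC50 is concentration killing 50% of cells relative to untreated culture.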

HL-60 [13] = experiment: Cytotoxicity against human HL60 cells assessed as reduction in cell survival up to 1 uM treated for 30 mins with ROS scavenger ascorbic acid measured after 72 hrs by MTT assay; assay type: functional, cell-based
HL60/ADR [14] = experiment: Cytotoxicity against human HL60/ADR cells assessed as reduction in cell survival up to 1 uM treated for 30 mins with ROS scavenger ascorbic acid measured after 72 hrs by MTT assay; assay type: functional, cell-based
HL-60 [15] = experiment: Induction of apoptosis in human HL60 cells assessed as apoptotic cells at 0.1 to 1 uM after 48 hrs by Annexin V-FITC/propidium iodide staining based fluorescence microscopic analysis; assay type: functional, cell-based
In short: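 HL-60 cells treated 48 h, pelleted at 2,000 rpm, washed twice in PBS and incubated 15 min in Annexin V binding buffer with 1/20 volume FITC-Annexin V and PI (20.0 μg/mL). Cells examined by fluorescence microscopy on duplicate slides, >500 cells counted per sample.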

HL-60 [16] = experiment: Induction of apoptosis in human HL60 cells assessed as increase in Bax expression at 0.1 to 1 uM after 48 hrs by Western blot analysis; assay type: functional, cell-based
In short: (§5)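 HL-60 cells exposed 48 h; proteins isolated, resolved by SDS/PAGE, transferred to PVDF and immunoblotted. Equal loading checked by re-probing the same membrane for beta-actin. Peroxidase-labelled secondary antibodies at 1:5,000.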

HL-60 [17] = experiment: Induction of apoptosis in human HL60 cells assessed as decrease in Bcl-XL expression at 0.1 to 1 uM after 48 hrs by Western blot analysis; assay type: functional, cell-based; in short: as §5
[18] = molecular target: MAP kinase p38 (Homo sapiens) (UniProt O15264+Q15759+Q16539+P53778); experiment: Induction of MAPK p38 phosphorylation in human HL60 cells at 0.1 to 1 uM after 48 hrs by Western blot analysis; assay type: cell-based; details: HL-60; in short: as §5
[19] = molecular target: T1, c-Jun N-terminal kinase, JNK (Homo sapiens) (UniProt P45983+P53779+P45984); experiment: Inhibition of JNK phosphorylation in human HL60 cells at 0.1 to 1 uM after 48 hrs by Western blot analysis; assay type: cell-based; details: HL-60; in short: as §5
[20] = molecular target: T1, c-Jun N-terminal kinase, JNK (Homo sapiens); experiment: Inhibition of JNK in human HL60 cells assessed as increase in phosphorylated STAT3 expression at 0.1 to 1 uM after 48 hrs by Western blot analysis; assay type: cell-based; details: HL-60; in short: as §5
[21] = molecular target: Mitogen-activated protein kinase; ERK1/ERK2 (Homo sapiens) (UniProt P27361+P28482); experiment: Activation of ERK1/2 in human HL60 cells at 0.1 to 1 uM after 48 hrs by Western blot analysis; assay type: cell-based; details: HL-60; in short: as §5
Sequence of Mitogen-activated protein kinase; ERK1/ERK2 (Homo sapiens) (P27361 whole entry, looked up): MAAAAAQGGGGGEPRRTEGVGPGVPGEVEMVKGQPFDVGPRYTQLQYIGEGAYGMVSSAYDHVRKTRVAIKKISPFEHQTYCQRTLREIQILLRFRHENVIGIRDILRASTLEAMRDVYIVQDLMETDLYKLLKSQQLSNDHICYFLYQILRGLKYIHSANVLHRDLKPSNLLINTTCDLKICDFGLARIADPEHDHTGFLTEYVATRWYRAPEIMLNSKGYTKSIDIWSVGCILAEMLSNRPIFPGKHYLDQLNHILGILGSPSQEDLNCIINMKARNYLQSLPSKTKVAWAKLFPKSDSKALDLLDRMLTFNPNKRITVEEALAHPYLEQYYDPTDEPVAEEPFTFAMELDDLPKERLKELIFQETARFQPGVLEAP
Sequence of Mitogen-activated protein kinase; ERK1/ERK2 (Homo sapiens) (P28482 whole entry, looked up): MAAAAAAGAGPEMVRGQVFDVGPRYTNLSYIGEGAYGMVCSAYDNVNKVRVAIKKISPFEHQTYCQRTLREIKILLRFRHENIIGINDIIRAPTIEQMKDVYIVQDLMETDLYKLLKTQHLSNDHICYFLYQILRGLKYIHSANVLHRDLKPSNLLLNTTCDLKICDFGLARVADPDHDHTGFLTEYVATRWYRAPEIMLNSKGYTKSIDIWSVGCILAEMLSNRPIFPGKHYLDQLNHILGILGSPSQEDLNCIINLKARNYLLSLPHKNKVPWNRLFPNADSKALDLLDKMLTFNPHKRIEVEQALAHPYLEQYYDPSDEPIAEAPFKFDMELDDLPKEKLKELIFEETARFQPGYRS

[22] = molecular target: T2, Endonuclease G, mitochondrial (Homo sapiens) (UniProt Q14249); experiment: Activation of endonuclease G in human HL60 cells at 0.1 to 1 uM after 48 hrs by Western blot analysis; assay type: cell-based; details: HL-60; in short: as §5
T2 sequence (whole entry): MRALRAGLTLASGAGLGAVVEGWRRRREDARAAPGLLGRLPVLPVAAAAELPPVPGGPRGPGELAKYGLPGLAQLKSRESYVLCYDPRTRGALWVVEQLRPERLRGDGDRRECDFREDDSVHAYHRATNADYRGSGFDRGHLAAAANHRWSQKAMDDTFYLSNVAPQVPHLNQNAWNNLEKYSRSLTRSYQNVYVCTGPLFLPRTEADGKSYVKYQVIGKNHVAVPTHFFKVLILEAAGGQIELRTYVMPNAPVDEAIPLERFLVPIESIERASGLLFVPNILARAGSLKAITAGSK

[23] = Cell cycle arrest in human HL60 cells assessed as accumulation at G0/G1 phase at 0.1 to 1 uM after 8 to 48 hrs by propidium iodide staining based flow cytometry; assay type: functional; details: HL-60
In short: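 HL-60 cells treated 8 and 48 h, washed in PBS, fixed in 70% ethanol and stored at -20°C. Then RNase (10 µg/ml) 30 min at 37°C, propidium iodide (5 µg/ml) 30 min, and cell-cycle distribution read by flow cytometry.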

HL-60 [24] = experiment: Induction of apoptosis in human HL60 cells assessed as increase in p21 expression at 0.1 to 1 uM after 48 hrs by Western blot analysis; assay type: functional, cell-based; in short: as §5
HL-60 [25] = experiment: Induction of apoptosis in human HL60 cells assessed as increase in CDK1 expression at 0.1 to 1 uM after 48 hrs by Western blot analysis; assay type: functional, cell-based; in short: as §5
HL-60 [26] = experiment: Induction of apoptosis in human HL60 cells assessed as decrease in cyclinD3 expression at 0.1 to 1 uM after 48 hrs by Western blot analysis; assay type: functional, cell-based; in short: as §5
[27] = molecular target: T3, Retinoblastoma-associated protein (Homo sapiens) (UniProt P06400); experiment: Inhibition of retinoblastoma protein phosphorylation in human HL60 cells at 0.1 to 1 uM after 48 hrs by Western blot analysis; assay type: cell-based; details: HL-60; in short: as §5
T3 sequence (whole entry): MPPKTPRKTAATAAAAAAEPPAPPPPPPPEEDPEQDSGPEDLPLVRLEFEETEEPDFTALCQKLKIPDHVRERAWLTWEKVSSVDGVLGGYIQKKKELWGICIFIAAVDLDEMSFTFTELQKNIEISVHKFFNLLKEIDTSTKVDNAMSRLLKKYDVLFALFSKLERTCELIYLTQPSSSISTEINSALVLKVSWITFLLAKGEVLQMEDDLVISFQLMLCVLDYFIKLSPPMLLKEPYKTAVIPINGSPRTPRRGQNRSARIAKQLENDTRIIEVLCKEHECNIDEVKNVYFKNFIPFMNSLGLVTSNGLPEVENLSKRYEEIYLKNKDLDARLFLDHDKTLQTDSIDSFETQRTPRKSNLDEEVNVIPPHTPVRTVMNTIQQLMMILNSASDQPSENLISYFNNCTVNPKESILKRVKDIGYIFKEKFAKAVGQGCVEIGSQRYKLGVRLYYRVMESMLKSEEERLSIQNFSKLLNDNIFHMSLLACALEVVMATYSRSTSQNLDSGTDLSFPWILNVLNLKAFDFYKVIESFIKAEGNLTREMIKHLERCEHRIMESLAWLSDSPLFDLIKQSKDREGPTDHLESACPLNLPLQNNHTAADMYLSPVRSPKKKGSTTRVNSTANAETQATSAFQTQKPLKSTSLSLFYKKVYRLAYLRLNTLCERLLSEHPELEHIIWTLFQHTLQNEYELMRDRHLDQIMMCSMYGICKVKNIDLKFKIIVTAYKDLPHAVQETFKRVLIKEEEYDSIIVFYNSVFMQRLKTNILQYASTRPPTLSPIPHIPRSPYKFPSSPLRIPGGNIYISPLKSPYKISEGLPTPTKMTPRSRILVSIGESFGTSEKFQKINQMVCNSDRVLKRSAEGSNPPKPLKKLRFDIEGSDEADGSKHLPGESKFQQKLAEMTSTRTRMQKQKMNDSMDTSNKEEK

CN1C(=O)/C(=C/N2N=C(c3ccccc3)CC2c2ccccc2O)SC1=S (stereo not given)
pIC50 [1]: 5.54 | pIC50 [2]: 6.47

CC(=O)Oc1ccc(N2C(=O)/C(=C/N3N=C(c4ccc5ccccc5c4)CC3c3ccc(Cl)cc3)SC2=S)cc1 (stereo not given)
pIC50 [1]: 5.74 | pIC50 [2]: < 5.00

CC(=O)Oc1cccc(N2C(=O)/C(=C/N3N=C(c4ccccc4)CC3c3ccccc3O)SC2=S)c1 (stereo not given)
Activity (HL-60 [3]): inactive | Activity (HL60/ADR [4]): inactive | pIC50 [1]: 6.93 | Activity (HL-60 [5]): Dose-dependent effect | pIC50 [2]: < 5.00 | pIC50 [6]: 6.00 | Activity (HL60/ADR [7]): Dose-dependent effect | pIC50 (Jurkat): 5.96 | pIC50 (L1210): 6.15 | pIC50 (L929): < 5.00 | pIC50 (MCF7): 5.08 | pIC50 [8]: < 5.00 | pIC50 [9]: < 5.00 | Activity (HL-60 [10]): tde | Activity (HL60/ADR [11]): tde | pIC50 [12]: 6.30 | Activity (HL-60 [13]): inactive | Activity (HL60/ADR [14]): inactive | Activity (HL-60 [15]): Active | Activity (HL-60 [16]): Active | Activity (HL-60 [17]): Active | Activity [18]: Active | inhibition [19]: Active | inhibition [20]: Active | Activity [21]: Active | Activity [22]: Active | Activity [23]: Active | Activity (HL-60 [24]): Active | Activity (HL-60 [25]): Active | Activity (HL-60 [26]): Active | inhibition [27]: Active

COc1ccc(C2CC(c3ccc4ccccc4c3)=NN2/C=C2\SC(=S)N(c3ccc(OC(C)=O)cc3)C2=O)cc1 (stereo not given)
pIC50 [1]: < 5.00 | pIC50 [2]: 5.96

CC(=O)Oc1ccc(N2C(=O)/C(=C/N3N=C(c4ccc5ccccc5c4)CC3c3ccccc3O)SC2=S)cc1 (stereo not given)
pIC50 [1]: 6.30 | pIC50 [2]: < 5.00

CN(C)c1ccc(C2CC(c3ccccc3)=NN2/C=C2\SC(=S)NC2=O)cc1 (stereo not given)
pIC50 [1]: < 5.00 | pIC50 [2]: < 5.00

O=C1NC(=S)/C(=C/N2N=C(c3ccccc3)CC2c2ccccc2O)S1 (stereo not given)
pIC50 [1]: 6.00 | pIC50 [2]: 5.10

O=C1NC(=S)S/C1=C\N1N=C(c2ccc3ccccc3c2)CC1c1ccc(Cl)cc1 (stereo not given)
pIC50 [1]: 6.40 | pIC50 [2]: 6.79

CN1C(=O)/C(=C/N2N=C(c3ccc4ccccc4c3)CC2c2ccccc2O)SC1=S (stereo not given)
pIC50 [1]: < 5.00 | pIC50 [2]: < 5.00

COc1cccc2c1C(=O)c1c(O)c3c(c(O)c1C2=O)C[C@@](O)(C(=O)CO)C[C@@H]3O[C@H]1C[C@H](N)[C@H](O)[C@H](C)O1 [DOXORUBICIN]
pIC50 [1]: 7.29 | pIC50 [2]: 7.14 | pIC50 [6]: 5.06
